Laboratory results as given in ChEMBL document CHEMBL3259670, “Discovery of 1-aryloxyethyl piperazine derivatives as Kv1.5 potassium channel inhibitors (part I)” (Eur J Med Chem, 2014).
Structures can show the parent of a compound that is named as a salt. Active and inactive are the calls of the source. The rule behind the calls is not given here.

How the values were obtained:
[1] = biological target: T1, Potassium voltage-gated channel subfamily A member 5 (Homo sapiens, UniProt P22460); assay: Inhibition of human Kv1.5 channel expressed in HEK293 cells by whole cell patch clamp assay; type: cell-based
T1 sequence (P22460 whole entry): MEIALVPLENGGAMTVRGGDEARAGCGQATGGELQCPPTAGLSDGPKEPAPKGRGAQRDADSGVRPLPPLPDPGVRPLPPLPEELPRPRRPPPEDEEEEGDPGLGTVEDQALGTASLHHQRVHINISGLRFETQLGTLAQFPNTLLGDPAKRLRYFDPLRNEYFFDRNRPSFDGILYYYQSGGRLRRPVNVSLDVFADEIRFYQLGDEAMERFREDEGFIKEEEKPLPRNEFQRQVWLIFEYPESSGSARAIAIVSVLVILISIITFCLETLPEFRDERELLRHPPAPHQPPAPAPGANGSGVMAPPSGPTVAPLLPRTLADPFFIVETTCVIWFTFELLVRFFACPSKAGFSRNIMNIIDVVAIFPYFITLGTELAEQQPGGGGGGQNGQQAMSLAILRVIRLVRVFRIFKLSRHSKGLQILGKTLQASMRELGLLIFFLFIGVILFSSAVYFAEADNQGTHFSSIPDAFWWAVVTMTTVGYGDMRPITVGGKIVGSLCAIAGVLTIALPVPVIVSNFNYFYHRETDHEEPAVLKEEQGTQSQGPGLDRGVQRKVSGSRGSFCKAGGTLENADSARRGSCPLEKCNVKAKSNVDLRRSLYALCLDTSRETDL
Summary of the method: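 Whole-cell patch clamp was done on transfected HEK293 cells, harvested by trypsin and used the same day, with 4–6 MΩ pipettes at 25 °C. IKur was elicited by 500-ms steps to +60 mV from a −80 mV holding potential at 0.1 Hz. Compound was applied at least 5 min after current stabilization. IC50 came from cell-by-cell Hill fits, with at least 3 cells per concentration; mean ± SD.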

[2] = Partition coefficient, log D of the compound at pH 7.4; type: physicochemical; conditions: octanol/water
Summary of the method: (§1)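 pKa and log D at pH 7.4 were determined by Avdeef–Bucher potentiometric titration on a Gemini Profiler instrument.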

MDCK [3] = assay: (§2) Apparent permeability from apical to basolateral side in MDCK cells; type: ADME, cell-based, Canis lupus familiaris; conditions: dog
Summary of the method: (§3)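 Bidirectional transport (apical→basolateral and basolateral→apical) was measured in parental MDCK cells and in MDR1-MDCK cells, which stably express multidrug resistance gene 1, to assess P-glycoprotein substrate status. Apparent permeability coefficients (Papp) were determined for each direction. Efflux ratios are ratios of the directional Papp values, computed per cell line. Mean ± SD, n = 3.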

MDCK [4] = assay: (§4) Apparent permeability from basolateral to apical side in MDCK cells expressing MDR1; type: ADME, cell-based, Canis lupus familiaris; conditions: dog, mdck; summary of the method: as §3
MDCK [5] = assay: (§5) Apparent permeability from basolateral to apical side in MDCK cells; type: ADME, cell-based, Canis lupus familiaris; conditions: dog; summary of the method: as §3
MDCK [6] = assay: Efflux ratio of permeability from apical to basolateral over basolateral to apical in MDCK cells expressing MDR1; type: ADME, cell-based, Canis lupus familiaris; conditions: dog; summary of the method: as §3
MDCK [7] = assay: Efflux ratio of permeability from apical to basolateral over basolateral to apical in MDCK cells; type: ADME, cell-based, Canis lupus familiaris; conditions: dog; summary of the method: as §3
[8] = Dissociation constant, pKa of the compound; type: physicochemical; summary of the method: as §1
MDCK [9] = assay: (§6) Apparent permeability from apical to basolateral side in MDCK cells expressing MDR1; type: ADME, cell-based, Canis lupus familiaris; conditions: dog, mdck; summary of the method: as §3
Rattus norvegicus [10] = assay: Inhibition of Cacl2-Ach-induced atrial fibrillation Sprague-Dawley rat model assessed as reduction in duration of atrial fibrillation at 1.25 mg/kg, ip during day 1 to day 3; type: functional, organism-based; design: dose 1.25 mg/kg; conditions: Cardiac atrium
Rattus norvegicus [11] = assay: Inhibition of Cacl2-Ach-induced atrial fibrillation Sprague-Dawley rat model assessed as reduction in duration of atrial fibrillation at 1.25 mg/kg, ip during day 4 to day 7; type: functional, organism-based; design: dose 1.25 mg/kg; conditions: Cardiac atrium
Rattus norvegicus [12] = assay: Inhibition of Cacl2-Ach-induced atrial fibrillation Sprague-Dawley rat model assessed as increase in atrial effective refractory period at 1.25 mg/kg, ip; conditions: Cardiac atrium
Rattus norvegicus [13] = assay: Inhibition of Cacl2-Ach-induced atrial fibrillation Sprague-Dawley rat model assessed as increase in atrial effective refractory period at 2.5 mg/kg, ip; conditions: Cardiac atrium
[14] = as §2; type: ADME, cell-based, Canis lupus familiaris; conditions: dog; summary of the method: as §3
Rattus norvegicus [15] = assay: Inhibition of Cacl2-Ach-induced atrial fibrillation Sprague-Dawley rat model assessed as reduction in duration of atrial fibrillation at 2.5 mg/kg, ip during day 1 to day 3; type: functional, organism-based; design: dose 2.5 mg/kg; conditions: Cardiac atrium
[16] = Toxicity in SPF mouse compound administered through iv; type: organism-based; conditions: in vivo
Summary of the method: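 Acute toxicity by tail-vein iv injection in SPF mice: 70 animals in 7 groups, one given distilled water (30 mL/kg) and six given 84.6, 79.8, 75.3, 71, 67 or 63.2 mg/kg. Behaviour, mental state, excrement and death observed continuously over 0-0.5 h, every 0.5 h to 6 h, then daily for 15 days. LD50 derived by the Bliss-Finney method.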

MDR1 [17] = assay: as §4; type: ADME, cell-based, Canis lupus familiaris; conditions: dog, MDCK-MDR1; summary of the method: as §3
[18] = as §5; type: ADME, cell-based, Canis lupus familiaris; conditions: dog; summary of the method: as §3
Rattus norvegicus [19] = assay: Inhibition of Cacl2-Ach-induced atrial fibrillation Sprague-Dawley rat model assessed as reduction in duration of atrial fibrillation at 2.5 mg/kg, ip during day 4 to day 7; type: functional, organism-based; design: dose 2.5 mg/kg; conditions: Cardiac atrium
MDR1 [20] = assay: as §6; type: ADME, cell-based, Canis lupus familiaris; conditions: dog, MDCK-MDR1; summary of the method: as §3
[21] = biological target: T1, Potassium voltage-gated channel subfamily A member 5; assay: Inhibition of human Kv1.5 channel expressed in HEK293 cells at 11 uM by whole cell patch clamp assay; type: cell-based

## O=C(CN1CCN(CCOc2ccccc2)CC1)Nc1nccs1
[1]
  IC50: 29.3 µM

## Cc1ccc(OCCN2CCN(CC(=O)Nc3nccs3)CC2)cc1C
[1]
  IC50: 50.2 µM

## Cc1ccc(OCCN2CCN(CC(=O)Nc3nccs3)CC2)cc1
[1]
  IC50: 8.93 µM

## CC(C)(C)c1ccc(OCCN2CCN(CC(=O)Nc3nccs3)CC2)cc1
[1]
  IC50: 63.2 µM

## O=C(c1ccccc1)N1CCN(CCOc2ccccc2)CC1
[1]
  IC50: 38.8 µM

## O=C(c1cccs1)N1CCN(CCOc2ccccc2Cl)CC1
[1]
  IC50: 9.74 µM

## COc1ccc(C(=O)N2CCN(CCOc3ccc(Cl)cc3)CC2)cc1
[1]
  IC50: 5.5 µM

## O=C(c1cccs1)N1CCN(CCOc2ccc(OC(F)(F)F)cc2)CC1
[1]
  IC50: 6.44 µM

## N#Cc1ccc(OCCN2CCN(CC(=O)Nc3ccccc3)CC2)cc1
[1]
  IC50: 9.1 µM

## COc1ccc(OCCN2CCN(CC(=O)Nc3nccs3)CC2)cc1
[1]
  IC50: 9.13 µM

## N#Cc1ccc(OCCN2CCN(CC(=O)Nc3nccs3)CC2)cc1
[2]
  logD: 1.72
MDCK [3]
  Papp: 14.8 ×10⁻⁶ cm/s
MDCK [4]
  Papp: 19.8 ×10⁻⁶ cm/s
MDCK [5]
  Papp: 16.7 ×10⁻⁶ cm/s
MDCK [6]
  Ratio: 1.14
[1]
  IC50: 0.97 µM
MDCK [7]
  Ratio: 1.14
[8]
  pKa: 6.37
MDCK [9]
  Papp: 18.9 ×10⁻⁶ cm/s

## CCCCc1oc2ccc(NS(C)(=O)=O)cc2c1C(=O)c1ccc(OCCCN(CCCC)CCCC)cc1 [DRONEDARONE HYDROCHLORIDE]
Rattus norvegicus [10]
  Activity: inactive
Rattus norvegicus [11]
  Activity: Active
[1]
  IC50: 2.37 µM
Rattus norvegicus [12]
  Activity: Active

## O=C(c1cccs1)N1CCN(CCOc2ccc(Cl)cc2)CC1
[2]
  logD: 1.94
Rattus norvegicus [13]
  Activity: Active
[14]
  Papp A→B: 21.3 ×10⁻⁶ cm/s
Rattus norvegicus [10]
  Activity: inactive
Rattus norvegicus [15]
  Activity: inactive
[16]
  LD50: 73.7 mg/kg
MDR1 [17]
  Papp B→A: 19.3 ×10⁻⁶ cm/s
[18]
  Papp B→A: 21.9 ×10⁻⁶ cm/s
Rattus norvegicus [19]
  Activity: Active
MDCK [6]
  Ratio: 0.84
Rattus norvegicus [11]
  Activity: Active
[1]
  IC50: 0.72 µM
MDCK [7]
  Ratio: 0.97
Rattus norvegicus [12]
  Activity: Active
[8]
  pKa: 6.35
MDR1 [20]
  Papp A→B: 16.1 ×10⁻⁶ cm/s

## Cc1ccc(NC(=O)CN2CCN(CCOc3ccccc3)CC2)cc1
[1]
  IC50: 16.1 µM

## Cc1ccc(OCCN2CCN(C(=O)c3ccccc3)CC2)cc1
[1]
  IC50: 25.3 µM

## O=C(c1cccs1)N1CCN(CCOc2ccc(F)cc2)CC1
[1]
  IC50: 12.7 µM

## COc1ccc(NC(=O)CN2CCN(CCOc3ccc(C#N)cc3)CC2)cc1
[1]
  IC50: 14.5 µM

## Cc1ccc(OCCN2CCN(C(=O)c3cccs3)CC2)cc1
[2]
  logD: 3.24
[14]
  Papp A→B: 20 ×10⁻⁶ cm/s
MDR1 [17]
  Papp B→A: 32.8 ×10⁻⁶ cm/s
[18]
  Papp B→A: 31.1 ×10⁻⁶ cm/s
MDCK [6]
  Ratio: 0.78
[1]
  IC50: 1.52 µM
MDCK [7]
  Ratio: 0.64
[8]
  pKa: 6.4
MDR1 [20]
  Papp A→B: 25.6 ×10⁻⁶ cm/s

## O=C(c1cccs1)N1CCN(CCOc2ccc(Br)cc2)CC1
[1]
  IC50: 12.2 µM

## O=C(c1ccccc1)N1CCN(CCOc2ccc(Cl)cc2)CC1
[1]
  IC50: 3.97 µM

## O=C(CN1CCN(CCOc2ccc3ccccc3c2)CC1)Nc1nccs1
[1]
  IC50: 68 µM

## COc1ccc(NC(=O)CN2CCN(CCOc3ccccc3)CC2)cc1
[1]
  IC50: 10.1 µM

## O=C(CN1CCN(CCOc2ccccc2)CC1)Nc1ccccc1Cl
[1]
  IC50: 29.4 µM

## COc1ccc(OCCN2CCN(C(=O)c3cccs3)CC2)cc1
[1]
  IC50: 21.9 µM

## O=C(CN1CCN(CCOc2ccccc2)CC1)Nc1ccccc1
[1]
  IC50: 28.6 µM

## Cc1ccc(C(=O)N2CCN(CCOc3ccc(Cl)cc3)CC2)cc1
[1]
  IC50: 4.51 µM

## CCOC(=O)c1ccc(OCCN2CCN(CC(=O)Nc3nccs3)CC2)cc1
[21]
  inhibition: 32.1%

## Cc1ccccc1OCCN1CCN(CC(=O)Nc2nccs2)CC1
[2]
  logD: 2.45
MDCK [3]
  Papp: 32.2 ×10⁻⁶ cm/s
MDR1 [17]
  Papp B→A: 32.3 ×10⁻⁶ cm/s
MDCK [5]
  Papp: 34.2 ×10⁻⁶ cm/s
MDCK [6]
  Ratio: 0.92
[1]
  IC50: 1.24 µM
MDCK [7]
  Ratio: 1.09
[8]
  pKa: 7.11
MDR1 [20]
  Papp A→B: 28.9 ×10⁻⁶ cm/s

## N#Cc1ccc(OCCN2CCN(C(=O)c3cccs3)CC2)cc1
[1]
  IC50: 10.2 µM

## N#Cc1ccc(OCCN2CCN(C(=O)c3ccccc3)CC2)cc1
[1]
  IC50: 4.23 µM

## COc1ccc(C(=O)N2CCN(CCOc3ccccc3)CC2)cc1
[1]
  IC50: 16.1 µM

## CCOc1ccccc1OCCN1CCN(CC(=O)Nc2nccs2)CC1
[21]
  inhibition: 11.9%

## O=C(CN1CCN(CCOc2ccc(OC(F)(F)F)cc2)CC1)Nc1nccs1
[2]
  logD: 3.94
MDCK [3]
  Papp: 12.2 ×10⁻⁶ cm/s
MDCK [4]
  Papp: 19.6 ×10⁻⁶ cm/s
MDCK [5]
  Papp: 16.9 ×10⁻⁶ cm/s
MDCK [6]
  Ratio: 1.42
[1]
  IC50: 2.29 µM
MDCK [7]
  Ratio: 1.5
[8]
  pKa: 6.74
MDCK [9]
  Papp: 16.3 ×10⁻⁶ cm/s

## O=C(CN1CCN(CCOc2ccccc2Cl)CC1)Nc1nccs1
[1]
  IC50: 3.39 µM

## Cc1ccc(NC(=O)CN2CCN(CCOc3ccc(C#N)cc3)CC2)cc1
[1]
  IC50: 4.49 µM

## O=C(c1ccccc1Cl)N1CCN(CCOc2ccccc2)CC1
[1]
  IC50: 56.7 µM

## COc1ccc(NC(=O)CN2CCN(CCOc3ccc(Cl)cc3)CC2)cc1
[1]
  IC50: 2.62 µM

## O=C(CN1CCN(CCOc2ccc(Cl)cc2)CC1)Nc1ccccc1Cl
[1]
  IC50: 3.59 µM

## Cc1ccc(C(=O)N2CCN(CCOc3ccccc3)CC2)cc1
[1]
  IC50: 7.14 µM

## O=C(c1cccs1)N1CCN(CCOc2ccc(Cl)cc2Cl)CC1
[2]
  logD: 3.73
[14]
  Papp A→B: 17 ×10⁻⁶ cm/s
MDR1 [17]
  Papp B→A: 31.5 ×10⁻⁶ cm/s
[18]
  Papp B→A: 19.1 ×10⁻⁶ cm/s
MDCK [6]
  Ratio: 1.24
[1]
  IC50: 1.48 µM
MDCK [7]
  Ratio: 0.89
[8]
  pKa: 5.23
MDR1 [20]
  Papp A→B: 39.1 ×10⁻⁶ cm/s

## Cc1ccccc1OCCN1CCN(CC(=O)Nc2ccccc2)CC1
[1]
  IC50: 11.8 µM

## CC(C)NCC(O)c1ccc(NS(C)(=O)=O)cc1 (stereo unspecified)
Rattus norvegicus [13]
  Activity: Active
Rattus norvegicus [15]
  Activity: inactive
Rattus norvegicus [19]
  Activity: Active

## O=C(c1cccs1)N1CCN(c2ccc(OC(F)(F)F)cc2)CC1
[1]
  IC50: 48.4 µM

## O=C(CN1CCN(CCOc2ccc(Cl)cc2)CC1)Nc1nccs1
[1]
  IC50: 5.18 µM

## Cc1ccc(NC(=O)CN2CCN(CCOc3ccc(Cl)cc3)CC2)cc1
[1]
  IC50: 5.02 µM

## O=C(c1cccs1)N1CCN(CCOc2ccccc2)CC1
[1]
  IC50: 37.5 µM

## Cc1cccc(C)c1OCCN1CCN(CC(=O)Nc2nccs2)CC1
[1]
  IC50: 85.9 µM

## O=C(CN1CCN(CCOc2ccc(Cl)cc2)CC1)Nc1ccccc1
[1]
  IC50: 4.38 µM

## Cc1ccccc1OCCN1CCN(C(=O)c2cccs2)CC1
[1]
  IC50: 13.5 µM

## O=C(CN1CCN(CCOc2ccc(OC(F)(F)F)cc2)CC1)Nc1ccccc1
[1]
  IC50: 7.33 µM

## Cc1ccc(OCCN2CCN(CC(=O)Nc3nccs3)CC2)c(C)c1
[1]
  IC50: 17.2 µM
